# Screening data: PubChem, several laboratories
# Only some compounds are listed: those with a hit (about 1.6% of all), similar ones and a draw of the others.
# TRAIL sens C8: sensitizes caspase-8 expressing cells to TRAIL; AID 624354; NB7+C8 cells + TRAIL, ATPlite viability luminescence; 360,000 compounds, 1% hits; inhibition (viability loss, TRAIL sensitization), % at 10 µM;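 active = compounds causing at least 50% loss of cell viability in the single-dose screen, relative to plate controls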
# FLuc inh counter: inhibits firefly luciferase, flagging false hits in luciferase inhibition screens; P08659; ATPLite firefly luciferase biochemical luminescence, 10 min; inhibition, % at 10 µM; 200,000 compounds, 1.5% hits;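 active = inhibition above about 50% when tested at 10 µM, limit read from the data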
# Target sequence (P08659 whole entry, looked up): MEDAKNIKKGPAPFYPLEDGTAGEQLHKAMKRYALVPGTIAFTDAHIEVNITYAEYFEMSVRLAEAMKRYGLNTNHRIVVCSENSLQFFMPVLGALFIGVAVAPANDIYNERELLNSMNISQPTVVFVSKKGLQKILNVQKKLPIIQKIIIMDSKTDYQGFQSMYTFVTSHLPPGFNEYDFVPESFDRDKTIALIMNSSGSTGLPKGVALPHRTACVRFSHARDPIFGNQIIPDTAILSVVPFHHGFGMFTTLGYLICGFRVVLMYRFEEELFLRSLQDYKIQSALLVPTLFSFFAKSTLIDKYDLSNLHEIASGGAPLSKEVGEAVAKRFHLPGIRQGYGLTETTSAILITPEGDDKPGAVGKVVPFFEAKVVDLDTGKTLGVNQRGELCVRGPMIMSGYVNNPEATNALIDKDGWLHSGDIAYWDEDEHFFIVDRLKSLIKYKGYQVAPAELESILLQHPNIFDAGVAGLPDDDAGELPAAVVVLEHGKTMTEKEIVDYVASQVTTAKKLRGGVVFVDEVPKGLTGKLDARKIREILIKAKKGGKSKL
# FLuc stim CS: firefly luciferase counter-screen for stimulation assays | P08659 | ATPlite luciferase biochemical, luminescence, 10 min; 0 = ATP-free wells, 1 = DMSO control | activation factor at 10 µM | 200,000 tested, under 10 active;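 active = luciferase activation factor, scaled between plate controls, of at least 2 with compound at 10 µM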
#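 Assay system: Luciferase/luciferin detection reagent, cell-free biochemical luciferase assay / Also added: ATP substrate / Schedule: 10 min at ambient temperature / Measured by: luminescence measurement of luciferase light output / Benchmarks: low control with PBS replacing ATP, high control enzyme plus ATP without compound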
# PPC-1+TRAIL kill: compounds killing PPC-1 cancer cells with TRAIL present (potentiator screen, no TRAIL-free arm); PPC-1 cells + TRAIL, ATPLite viability luminescence; 220,000 compounds, 0.41% hits; cell killing (% activity), % at 4 µM or 5 µM;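 active = cell killing above 50% in the first pass at 4 µM, then a duplicate retest at 5 µM averaging 50% or more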;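 also: plate controls were cells with TRAIL plus DMSO for no effect and medium-only wells lacking cells for full effect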
# Platelet DG rel: modulates dense granule release in human platelets | AID 1663 | inhibition, %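 (compounds screened at 7.5 µM in platelet-rich plasma)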 | 300,000 compounds, 0.22% hits | human platelet-rich plasma, SFLLRN dense granule ATP release, luminescence;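 active = mean replicate score, as percent of positive control, at or above 50; inconclusive = mean below 50 but at least one replicate at or above 50; inactive = mean and every replicate below 50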
# Active calls of the source: *; u = inconclusive; x = no result shown.
SMILES,TRAIL sens C8,FLuc inh counter,FLuc stim CS,PPC-1+TRAIL kill,Platelet DG rel
Cc1ccc2nc(NC(=S)NC(=O)c3ccco3)sc2c1,82*,90*,0.1,6,0
COc1nn(-c2ccccc2)c(=O)c(Cl)c1Cl,91*,x,x,x,9
CC(C)c1ccc(C(=O)Nc2cccnc2)cc1,49*,x,x,x,-2
CCOc1ccc(-c2cc(C(=O)Nc3cccc(C(F)(F)F)c3)[nH]n2)c(C)c1,7,x,x,x,x
Clc1nc(Cl)c2ncn(-c3ccccc3)c2n1,65*,x,x,x,x
CCC1CCCCN1c1ccc([N+](=O)[O-])cc1/C=N/NC(=O)Cn1c2ccccc2c(=O)c2ccccc21 (stereo not drawn),74*,0,1,22,3
CCOc1ccc(Cl)cc1-c1cc(C(=O)NCc2ccccc2OC)[nH]n1,9,x,x,x,x
COC(=O)c1cc(C(=O)c2cc(F)ccc2O)cn2c(=O)c3c(C)c(C)sc3nc12,12,x,x,-7,3
Cn1c2ccccc2c(=O)c2cc(C#CC3(O)CCCCC3)ccc21,92*,x,x,x,47
Cc1sc(NC(=O)C2CCCCC2C(=O)O)c(C(N)=O)c1-c1ccccc1 (stereo not drawn),30,55*,0.5,15,-32
OC[C@@H]1CN(Cc2ccc(Cl)cc2)C[C@H](n2cnc3c(NC4CCC4)ncnc32)O1,-4,x,x,x,x
Cc1cccc(NC(=O)c2ccc(OC3CSC3)cc2)c1,36,80*,0.2,47,35
O=C1/C(=C\c2ccccc2)CN(C(=O)CCN2CCCCC2)C/C1=C/c1ccccc1,91*,x,x,x,x
Cc1ccnc(NC(=O)c2cc3ccccc3o2)c1,86*,x,x,x,29
COc1cc(/C=C/c2nc3ccccc3c(=O)[nH]2)cc(OC)c1OC,10,x,x,x,-1
CC(NC(=O)c1ccc(Cl)c(Cl)c1)c1ccc(-c2ccccc2)cc1 (stereo not drawn),-4,x,x,16,6
CCN(CC)CCn1c2c(c(SCC(=O)Nc3nc4ccc(C)cc4s3)nc1=O)CCC2,66*,x,x,x,21
COc1ccc([C@H]2C[C@@H](O)[C@H](n3cc(C4CC4)nn3)CN2C(=O)C2CCCCC2)cc1,-1,x,x,x,x
Cc1cc(C)c2c(c1)/C(=C/C(=O)c1ccc(Br)s1)C(=O)N2,84*,-1,1,20,9
COc1cccc(/C=N/NC(=O)c2ccccc2NC(=O)c2ccco2)c1OC,4,x,x,-1,-8
O=C(CCl)N(Cc1ccccc1)c1ccccc1,96*,0,1,12,-3
OC(c1ccccc1)(c1ccccc1)C1CCN(CCCOc2ccc3c(c2)CCCC3)CC1,66*,x,x,x,x
CCCOc1ccc(-c2nc(N3CCN(CC)CC3)c3ccccc3n2)cc1,17,x,x,x,-3
COc1ccc(-c2nc3ccccn3c2Cl)cc1,72*,x,x,x,26
CN(C)c1ccc(N=Nc2ccccc2C(=O)OCC(=O)Nc2ccccc2C(F)(F)F)cc1,12,16,0.8,1,9
SMILES,TRAIL sens C8,FLuc inh counter,FLuc stim CS,PPC-1+TRAIL kill,Platelet DG rel
Clc1ccc(/C=N/c2c(-c3ccco3)nc3ccccn23)cc1,0,23,0.8,10,12
CC(=O)Oc1ccc(/C=N\NC(=O)c2cc3c(ccc4ccccc43)o2)cc1,64*,x,x,x,-8
COC(=O)C12OCC34C(CC5C(C)=C(O)C(=O)CC5(C)C3C(O)C1O)OC(=O)C(OC(=O)C=C(C)C)C24 (stereo not drawn),65*,x,x,x,x
CCOC(=O)[C@]12CCCC=C1N(Cc1ccco1)C(=O)[C@H](CC(=O)NCc1ccccc1)C2,-8,x,x,x,x
COc1ccc(/C=C2\SC(=S)N(c3cccnc3)C2=O)cc1,10,x,x,0,-3
Cc1cc(/C=C2\SC(=S)NC2=O)c(C)n1-c1ccccc1,39,x,x,47,9
C=C(C)CSc1nnc2n(C)c(=O)c3c4c(sc3n12)CCC4,55*,-4,1,0,6
O=C(O)c1ccc(N/N=C/c2ccncc2)cc1,-2,x,x,x,10
Cn1c(=O)[nH]c(=O)c2c1nc(N1CCCC1)n2CCO,-10,x,x,x,4
CN(C)c1cccc(C(=O)Nc2nc3ccccc3[nH]2)c1,83*,x,x,x,11
CC(=O)c1nn(-c2ccc(Cl)cc2)cc1C(=O)c1ccccc1,13,x,x,x,x
CC(C)Oc1cc(F)ccc1-c1cc(C(=O)NCc2cccs2)[nH]n1,-25,x,x,x,x
CC(=Nc1ccc(C)cc1)c1sc2ccccc2c1O,62*,85*,0.1,43,20
Cc1csc(NC(=O)c2cc3ccccc3o2)n1,65*,x,x,x,x
Nc1ccccc1C(=O)N=Nc1[nH]c(N)c2ccccc12,51*,79*,0.2,42,4
O=C(Nc1nnc(-c2ccccc2)o1)NC1CCCCC1,61*,-2,1,6,6
O=C(CCCc1ccccc1)N1CCc2ccccc21,25,52*,0.5,34,5
COC(=O)c1ccc(/C=C/c2nc3ccccc3c(=O)[nH]2)cc1,53*,x,x,x,63*
COc1cccc(/C=C2\CCC(C3CCCC3)C2=O)c1OC (stereo not drawn),49*,x,x,x,1
COc1cc(/C=N/Nc2nc3ccccc3o2)cc(OC)c1O,7,13,0.9,-3,0
O=C(OCn1ncc(Cl)c(Cl)c1=O)c1ccccc1Cl,87*,-7,1.1,23,5
Nc1cccc(C(=O)OCC(=O)c2ccccc2)c1,-2,69*,0.3,-14,10
Cc1ccccc1-c1nc2cc(N)ccc2o1,40,55*,0.4,45,1
O=C(Nc1nccs1)c1ccc(-c2ccc(F)c(Cl)c2)o1,13,x,x,x,-11
Cc1ccc(S(=O)(=O)NCc2ccccc2Br)cc1,-9,x,x,x,x
SMILES,TRAIL sens C8,FLuc inh counter,FLuc stim CS,PPC-1+TRAIL kill,Platelet DG rel
O=C(Nc1ccc2c(c1)OCO2)c1ccncc1,2,1,1,-2,-2
N/C(=N\OC(=O)c1ccc2c(c1)OCO2)c1ccc(Cl)cc1,29,84*,0.2,31,-5
Cc1cccc(NC(=O)c2ccc3c(c2)OCCO3)n1,38,x,x,x,15
COc1ccc(C2=Nc3ccccc3N(C(=O)c3ccncc3)C2C(=O)NC(C)(C)C)cc1 (stereo not drawn),-23,x,x,x,x
COc1ccccc1C(=O)O/N=C(\N)c1ccccn1,26,x,x,34,3
CC(C)(C)c1ccccc1NC(=O)Nc1nc(C(N)Cc2ccc(F)cc2)cs1 (stereo not drawn),-6,x,x,x,x
O=C1C(=Cc2cccc(Cl)c2)CCc2ccccc21,9,x,x,x,x
CCOC(=O)c1c(NC(=O)/C=C/c2ccc3c(c2)OCO3)sc(C)c1CC,3,-6,1.1,-7,54*
CCCCC(=O)c1c(O)c2ccccc2oc1=O,-9,7,0.9,20,1
